From ChEMBL document CHEMBL3414559, “Novel C-4 heteroaryl 13-cis-retinamide Mnk/AR degrading agents inhibit cell proliferation and migration and induce apoptosis in human breast and prostate cancer cells and suppress growth of MDA-MB-231 human breast and CWR22Rv1 human prostate tumor xenografts in mice” (J Med Chem, 2015)

Experiments:
LNCaP = assay: Growth inhibition of human LNCAP cells by MTT assay; assay type: functional
How it was run: (§1)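 Cells grown in RPMI 1640 with 10% FBS, plated at 2500 cells/well, treated across a dose range; growth read by MTT. GI50 taken from dose–response curves by nonlinear regression, at least three independent experiments.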

[1] = Growth inhibition of human CWR22Rv1 cells by MTT assay; assay type: functional, CWR22R; settings: 22Rv1; how it was run: as §1
[2] = Growth inhibition of human PC3 cells by MTT assay; assay type: functional; settings: PC-3; how it was run: as §1
MCF7 = assay: Growth inhibition of human MCF7 cells by MTT assay; assay type: functional; how it was run: as §1
MDA-MB-231 = assay: Growth inhibition of human MDA-MB-231 cells by MTT assay; assay type: functional; how it was run: as §1
MDA-MB-468 = assay: Growth inhibition of human MDA-MB-468 cells by MTT assay; assay type: functional; how it was run: as §1
[3] = Growth inhibition of human SKBR3 cells by MTT assay; assay type: functional; settings: SK-BR-3; how it was run: as §1

Q: What does the source list for `CC(O)(CS(=O)(=O)c1ccc(F)cc1)C(=O)Nc1ccc(C#N)c(C(F)(F)F)c1` (stereo not given) [BICALUTAMIDE]?
A: GI50 (LNCaP): 2.61 µM; GI50 [1]: 3.81 µM; GI50 [2]: 9.15 µM

Q: For `CC1=C(/C=C/C(C)=C/C=C/C(C)=C\C(=O)NCc2ccc(F)cc2)C(C)(C)CCC1n1ccnc1` (stereo not given), which GI50 (MCF7) is on record?
A: The GI50 was 1.93 µM.

Q: What about the GI50 (MDA-MB-231) of the same compound?
A: Its GI50 is 1.41 µM.

Q: What about the GI50 (MDA-MB-468) of the same compound?
A: Its GI50 is 2.45 µM.

Q: What about the GI50 [3] of the same compound?
A: Its GI50 is 5.5 µM.

Q: With `CC1=C(/C=C/C(C)=C/C=C/C(C)=C\C(=O)NCCc2ccc(O)cc2)C(C)(C)CCC1n1ccnc1` (stereo not given) as the compound, how does the GI50 (MCF7) read?
A: The GI50 was 1.9 µM.

Q: And the GI50 (MDA-MB-231)?
A: Its GI50 is 2.88 µM.

Q: What about the GI50 (MDA-MB-468) of the same compound?
A: The GI50 was 13.5 µM.

Q: What about the GI50 [3] of the same compound?
A: The GI50 was 1.41 µM.

Q: For `CC1=C(/C=C/C(C)=C/C=C/C(C)=C\C(=O)Nc2ccccc2)C(C)(C)CC=C1c1cncnc1`, which GI50 (MCF7) is on record?
A: Its GI50 is 7.01 µM.

Q: What about the GI50 (MDA-MB-231) of the same compound?
A: The GI50 was 26.9 µM.

Q: What about the GI50 (MDA-MB-468) of the same compound?
A: The GI50 was 22.9 µM.

Q: And the GI50 [3]?
A: Its GI50 is 31 µM.

Q: What does the source list for `CC1=C(/C=C/C(C)=C/C=C/C(C)=C\C(=O)NCc2ccccc2)C(C)(C)CCC1n1ccnc1` (stereo not given)?
A: GI50 (MCF7): 9.77 µM; GI50 (MDA-MB-231): 5.88 µM; GI50 (MDA-MB-468): 7.24 µM; GI50 [3]: 10.7 µM; GI50 (LNCaP): > 100 µM; GI50 [1]: > 100 µM; GI50 [2]: > 100 µM

Q: For `CC1=C(/C=C/C(C)=C/C=C/C(C)=C\C(=O)Nc2ccc(F)cc2)C(C)(C)CCC1n1ccnc1` (stereo not given), which GI50 (MCF7) is on record?
A: Its GI50 is 0.4 µM.

Q: What about the GI50 (MDA-MB-231) of the same compound?
A: Its GI50 is 4.95 µM.

Q: And the GI50 (MDA-MB-468)?
A: Its GI50 is 4.57 µM.

Q: What about the GI50 [3] of the same compound?
A: The GI50 was 25.1 µM.

Q: What about the GI50 (LNCaP) of the same compound?
A: Its GI50 is 3.89 µM.

Q: What about the GI50 [1] of the same compound?
A: Its GI50 is 8.12 µM.

Q: And the GI50 [2]?
A: Its GI50 is 30.2 µM.

Q: Which GI50 (MCF7) does the source give for `CC1=C(/C=C/C(C)=C/C=C/C(C)=C\C(=O)Nc2ccc(O)cc2)C(C)(C)CCC1n1ccnc1` (stereo not given) here?
A: Its GI50 is 1.99 µM.

Q: And the GI50 (MDA-MB-231)?
A: The GI50 was 13.1 µM.

Q: And the GI50 (MDA-MB-468)?
A: Its GI50 is 6.83 µM.

Q: And the GI50 [3]?
A: Its GI50 is 3.89 µM.

Q: What about the GI50 (LNCaP) of the same compound?
A: Its GI50 is 3.54 µM.

Q: What about the GI50 [1] of the same compound?
A: Its GI50 is 3.89 µM.

Q: What about the GI50 [2] of the same compound?
A: The GI50 was 11.7 µM.

Q: What does the source list for `CC1=C(/C=C/C(C)=C/C=C/C(C)=C\C(=O)NCCc2ccc(O)cc2)C(C)(C)CC=C1c1cccnc1`?
A: GI50 (MCF7): 8.75 µM; GI50 (MDA-MB-231): 26.9 µM; GI50 (MDA-MB-468): 50.1 µM; GI50 [3]: 42.2 µM
